From ChEMBL document CHEMBL1629713, “Discovery of benzoylisoindolines as a novel class of potent, selective and orally active GlyT1 inhibitors” (Bioorg Med Chem Lett, 2010)
pEC50, pIC50: −log10 of the molar value. Converted amounts (≈) assume the structure as drawn.

Legend:
[1] = target: T1, Sodium- and chloride-dependent glycine transporter 1 (Homo sapiens, UniProt P48067); assay: Inhibition of human GlyT1 expressed in CHO cells assessed as inhibition of [3H]glycine uptake by liquid scintillation counting; assay type: cell-based
T1 sequence (P48067 whole entry): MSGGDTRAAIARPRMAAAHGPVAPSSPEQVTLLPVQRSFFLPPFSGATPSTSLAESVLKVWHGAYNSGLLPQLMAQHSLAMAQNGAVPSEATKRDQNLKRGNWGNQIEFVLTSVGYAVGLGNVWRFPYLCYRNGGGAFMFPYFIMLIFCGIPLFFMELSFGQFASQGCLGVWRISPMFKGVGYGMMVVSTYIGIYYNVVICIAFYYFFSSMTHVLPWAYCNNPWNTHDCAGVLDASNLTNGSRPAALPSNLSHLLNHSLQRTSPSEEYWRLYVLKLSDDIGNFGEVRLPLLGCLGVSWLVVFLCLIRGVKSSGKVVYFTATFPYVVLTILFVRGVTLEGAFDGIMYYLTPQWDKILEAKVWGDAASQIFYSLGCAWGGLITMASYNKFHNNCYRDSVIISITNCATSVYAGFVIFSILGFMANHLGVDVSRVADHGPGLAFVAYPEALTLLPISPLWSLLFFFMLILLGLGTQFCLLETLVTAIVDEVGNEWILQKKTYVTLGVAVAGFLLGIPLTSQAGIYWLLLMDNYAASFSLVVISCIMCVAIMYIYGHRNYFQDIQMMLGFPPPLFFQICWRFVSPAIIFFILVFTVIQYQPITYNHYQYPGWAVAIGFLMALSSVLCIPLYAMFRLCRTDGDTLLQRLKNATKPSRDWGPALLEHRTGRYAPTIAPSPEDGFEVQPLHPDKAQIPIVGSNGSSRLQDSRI
Outline: (§1)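 [3H]-glycine uptake inhibition in cells transfected with human GlyT1 or human GlyT2 cDNA. EC50 values averaged from at least two independent experiments.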

[2] = target: T2, Sodium- and chloride-dependent glycine transporter 2 (Homo sapiens, UniProt Q9Y345); assay: Inhibition of human GlyT2 expressed in CHO cells assessed as inhibition of [3H]glycine uptake by liquid scintillation counting; assay type: cell-based; outline: as §1
T2 sequence (Q9Y345 whole entry): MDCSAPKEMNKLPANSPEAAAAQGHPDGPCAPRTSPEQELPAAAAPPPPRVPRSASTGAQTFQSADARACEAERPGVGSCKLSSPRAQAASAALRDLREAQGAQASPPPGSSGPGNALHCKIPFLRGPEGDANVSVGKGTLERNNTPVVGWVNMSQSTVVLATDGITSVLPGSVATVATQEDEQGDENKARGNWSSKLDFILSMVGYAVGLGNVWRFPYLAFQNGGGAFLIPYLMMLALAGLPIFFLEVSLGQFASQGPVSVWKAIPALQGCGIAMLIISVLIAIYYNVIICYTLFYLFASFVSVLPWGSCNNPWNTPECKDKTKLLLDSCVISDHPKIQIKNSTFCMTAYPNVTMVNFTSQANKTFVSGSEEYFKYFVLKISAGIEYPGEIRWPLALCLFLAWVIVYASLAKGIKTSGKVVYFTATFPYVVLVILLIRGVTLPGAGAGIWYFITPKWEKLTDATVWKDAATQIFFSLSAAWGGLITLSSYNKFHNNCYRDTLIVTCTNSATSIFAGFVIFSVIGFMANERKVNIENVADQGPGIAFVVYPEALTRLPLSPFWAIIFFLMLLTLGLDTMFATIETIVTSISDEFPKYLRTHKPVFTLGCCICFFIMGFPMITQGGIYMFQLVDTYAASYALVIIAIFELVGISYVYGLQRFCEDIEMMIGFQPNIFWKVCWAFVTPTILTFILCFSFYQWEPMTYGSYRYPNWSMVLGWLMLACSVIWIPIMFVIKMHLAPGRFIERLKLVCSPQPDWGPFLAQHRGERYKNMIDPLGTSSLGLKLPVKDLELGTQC

[3] = Permeability of the compound by PAMPA; assay type: ADME; details: read-out: permeability
Outline: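 PAMPA: permeation constant Pe (10^-6 cm/s) measured through artificial membranes.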

[4] = Aqueous solubility of the compound by lyophilisate solubility assay; assay type: physicochemical; details: buffer
Outline: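 LYSA: compound in DMSO solution lyophilized, then dissolved in 0.05 M phosphate buffer pH 6.5, stirred 1 h and shaken 2 h; solubility in µg/ml.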

Mus musculus = assay: Antipsychotic activity in po dosed mouse assessed as inhibition of L-687414-induced hyperlocomotion after 60 mins; assay type: functional; details: 1 h, read-out: ID50 (the source's name)
Outline: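 Mice given compound orally, n = 8 per group; hyperlocomotion induced by L-687,414. Horizontal activity counts recorded over a 60-min period and reported as group means. ID50 (mg/kg) derived from dose-dependent inhibition of the L-687,414-induced response.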

hERG (KCNH2) = hERG (KCNH2) (Homo sapiens, UniProt Q12809); assay: Inhibition of human ERG at 10 uM by patch clamp assay
Chain of hERG (KCNH2) (Q12809 whole entry): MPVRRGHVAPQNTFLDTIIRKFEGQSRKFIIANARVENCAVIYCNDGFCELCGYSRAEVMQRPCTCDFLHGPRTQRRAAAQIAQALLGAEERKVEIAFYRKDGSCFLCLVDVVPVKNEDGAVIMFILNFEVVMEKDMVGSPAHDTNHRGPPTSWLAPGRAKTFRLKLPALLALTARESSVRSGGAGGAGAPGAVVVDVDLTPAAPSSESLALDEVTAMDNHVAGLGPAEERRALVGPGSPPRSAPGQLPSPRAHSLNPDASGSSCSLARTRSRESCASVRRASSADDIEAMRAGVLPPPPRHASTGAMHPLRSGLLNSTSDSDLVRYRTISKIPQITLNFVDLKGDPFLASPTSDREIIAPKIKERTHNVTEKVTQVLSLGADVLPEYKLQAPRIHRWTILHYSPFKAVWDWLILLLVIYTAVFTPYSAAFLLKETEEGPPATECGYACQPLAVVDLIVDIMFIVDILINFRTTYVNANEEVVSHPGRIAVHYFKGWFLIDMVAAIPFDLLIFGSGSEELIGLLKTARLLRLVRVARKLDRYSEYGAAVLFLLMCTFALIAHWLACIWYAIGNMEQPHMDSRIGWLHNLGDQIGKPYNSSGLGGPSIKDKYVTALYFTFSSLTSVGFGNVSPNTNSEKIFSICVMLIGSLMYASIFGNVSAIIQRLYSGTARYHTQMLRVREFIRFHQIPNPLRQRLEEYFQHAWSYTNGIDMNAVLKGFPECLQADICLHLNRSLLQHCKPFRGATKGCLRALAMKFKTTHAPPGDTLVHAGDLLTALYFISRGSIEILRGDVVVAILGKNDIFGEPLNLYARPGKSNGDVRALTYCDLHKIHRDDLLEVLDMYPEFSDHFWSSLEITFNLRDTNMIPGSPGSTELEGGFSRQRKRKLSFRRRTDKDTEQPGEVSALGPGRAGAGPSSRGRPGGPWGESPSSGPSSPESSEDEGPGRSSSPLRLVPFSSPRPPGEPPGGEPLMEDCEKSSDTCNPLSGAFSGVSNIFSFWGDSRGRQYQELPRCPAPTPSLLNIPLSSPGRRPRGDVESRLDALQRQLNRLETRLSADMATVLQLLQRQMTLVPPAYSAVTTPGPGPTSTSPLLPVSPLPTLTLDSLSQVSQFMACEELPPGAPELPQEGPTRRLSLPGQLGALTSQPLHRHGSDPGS
Outline: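 hERG block measured by patch clamp at 10 µM; values averaged from at least two independent experiments.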

[5] = Oral bioavailability in rat; assay type: ADME, organism-based; details: in vivo
[6] = Clearance in rat; assay type: ADME, organism-based; details: in vivo
[7] = Ratio of drug level in brain to plasma in rat; assay type: ADME; details: read-out: BPR
[8] = Volume of distribution in rat; assay type: ADME, organism-based; details: in vivo
Cytochrome P450 3A4 = Cytochrome P450 3A4 (Homo sapiens, UniProt P08684); assay: Inhibition of CYP3A4; assay type: ADME
Chain of Cytochrome P450 3A4 (P08684 whole entry): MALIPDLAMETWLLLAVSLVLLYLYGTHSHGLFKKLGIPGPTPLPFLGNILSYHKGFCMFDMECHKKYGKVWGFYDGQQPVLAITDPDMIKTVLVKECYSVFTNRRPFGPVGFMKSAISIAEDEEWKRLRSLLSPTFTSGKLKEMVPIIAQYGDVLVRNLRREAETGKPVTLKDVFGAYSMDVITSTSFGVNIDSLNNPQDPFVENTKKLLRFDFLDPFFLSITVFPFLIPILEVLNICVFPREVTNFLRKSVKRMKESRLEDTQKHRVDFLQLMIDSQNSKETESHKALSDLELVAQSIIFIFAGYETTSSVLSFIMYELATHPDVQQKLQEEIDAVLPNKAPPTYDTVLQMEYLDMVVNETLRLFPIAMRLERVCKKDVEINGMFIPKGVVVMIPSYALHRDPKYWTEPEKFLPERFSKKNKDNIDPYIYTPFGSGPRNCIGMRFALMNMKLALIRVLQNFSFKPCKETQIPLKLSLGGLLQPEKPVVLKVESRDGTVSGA

[9] = Intrinsic clearance in mouse liver microsomes assessed per mg of protein; assay type: ADME, Microsome
[10] = Intrinsic clearance in human liver microsomes assessed per mg of protein; assay type: ADME, Microsome
Homo sapiens = organism: Homo sapiens; assay: Selectivity ratio of EC50 for human GlyT2 to EC50 for human GlyT1
Outline: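 Ratio of the two EC50s from a [³H]-glycine uptake inhibition assay run in cells transfected with human GlyT1 cDNA or human GlyT2 cDNA. Each EC50 is the average of at least two independent experiments.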

Cytochrome P450 2C9 = Cytochrome P450 2C9 (Homo sapiens, UniProt P11712); assay: Inhibition of CYP2C9; assay type: ADME
Chain of Cytochrome P450 2C9 (P11712 whole entry): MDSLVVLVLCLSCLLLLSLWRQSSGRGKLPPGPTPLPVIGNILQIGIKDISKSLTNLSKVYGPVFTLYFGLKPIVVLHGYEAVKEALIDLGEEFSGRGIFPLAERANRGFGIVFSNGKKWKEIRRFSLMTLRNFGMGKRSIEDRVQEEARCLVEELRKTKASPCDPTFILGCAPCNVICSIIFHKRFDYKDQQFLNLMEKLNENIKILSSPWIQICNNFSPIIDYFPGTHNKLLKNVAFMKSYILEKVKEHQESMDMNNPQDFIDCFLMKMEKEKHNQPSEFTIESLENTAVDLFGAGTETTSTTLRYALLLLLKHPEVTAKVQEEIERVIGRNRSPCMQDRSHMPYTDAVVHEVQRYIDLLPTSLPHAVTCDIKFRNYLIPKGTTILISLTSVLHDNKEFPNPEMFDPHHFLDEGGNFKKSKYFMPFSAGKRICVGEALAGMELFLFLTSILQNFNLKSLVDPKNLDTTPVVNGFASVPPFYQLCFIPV

Cytochrome P450 2D6 = Cytochrome P450 2D6 (Homo sapiens, UniProt P10635); assay: Inhibition of CYP2D6; assay type: ADME
Chain of Cytochrome P450 2D6 (P10635 whole entry): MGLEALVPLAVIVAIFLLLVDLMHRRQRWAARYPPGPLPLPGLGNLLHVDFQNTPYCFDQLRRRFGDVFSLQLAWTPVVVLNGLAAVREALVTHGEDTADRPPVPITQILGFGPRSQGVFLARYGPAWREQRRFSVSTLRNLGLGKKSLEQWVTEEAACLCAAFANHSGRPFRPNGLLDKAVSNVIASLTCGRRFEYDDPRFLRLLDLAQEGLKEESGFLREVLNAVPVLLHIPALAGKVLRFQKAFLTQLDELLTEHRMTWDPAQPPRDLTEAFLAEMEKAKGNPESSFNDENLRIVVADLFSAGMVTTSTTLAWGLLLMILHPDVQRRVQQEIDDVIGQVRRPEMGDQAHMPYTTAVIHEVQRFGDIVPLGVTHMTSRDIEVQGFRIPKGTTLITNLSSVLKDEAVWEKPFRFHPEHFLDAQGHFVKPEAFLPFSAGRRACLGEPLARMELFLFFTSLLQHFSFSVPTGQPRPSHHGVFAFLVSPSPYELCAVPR

[11] = target: T1, Sodium- and chloride-dependent glycine transporter 1; assay: Inhibition of human GlyT1; outline: as §1
[12] = target: T2, Sodium- and chloride-dependent glycine transporter 2; assay: Inhibition of human GlyT2; outline: as §1

Row | SMILES | pEC50 [1] | pEC50 [2] | Papp [3] [×10⁻⁶ cm/s] | solubility [4] [µg/mL] | ED50 (Mus musculus) [mg/kg] | also measured
1 | C[C@H](Oc1ccc(S(C)(=O)=O)cc1C(=O)N1Cc2ccc(N3CCOCC3)cc2C1)C(F)(F)F | 6.56 | < 4.52 | 4.3 | 355 (≈ 712 µM) |  | 
2 | COc1cccc2c1CN(C(=O)c1cc(S(C)(=O)=O)ccc1O[C@@H](C)C(F)(F)F)C2 | 5.71 | < 4.52 | 4.8 | 85 (≈ 192 µM) |  | 
3 | CS(=O)(=O)c1ccc(N2CCOCC2)c(C(=O)N2Cc3cc(C(F)(F)F)cnc3C2)c1 | 5.52 | < 4.52 | 0.9 | 495 (≈ 1090 µM) |  | 
4 | C[C@H](Oc1ccc(S(C)(=O)=O)cc1C(=O)N1Cc2ccc(N3CCN(C)CC3)cc2C1)C(F)(F)F | 5.68 | < 4.52 | 1.5 | 490 (≈ 958 µM) |  | 
5 | C[C@H](Oc1ccc(S(C)(=O)=O)cc1C(=O)N1Cc2ccccc2C1)C(F)(F)F | 5.60 | < 4.52 | 0.8 | < 1 |  | 
6 | C[C@H](Oc1ccc(S(C)(=O)=O)cc1C(=O)N1Cc2ccc(C3CCCCO3)cc2C1)C(F)(F)F (stereo partly specified) | 6.69 | < 4.52 | 0.9 | < 1 |  | 
7 | C[C@H](Oc1ccc(S(C)(=O)=O)cc1C(=O)N1Cc2cccc(C#N)c2C1)C(F)(F)F | 6.11 | < 4.52 | 0.8 | 259 (≈ 591 µM) |  | 
8 | Cc1cccc2c1CN(C(=O)c1cc(S(C)(=O)=O)ccc1O[C@@H](C)C(F)(F)F)C2 | 5.47 | < 4.52 | 4.2 | 73 (≈ 171 µM) |  | 
9 | C[C@H](Oc1ccc(S(C)(=O)=O)cc1C(=O)N1Cc2ccc(C(F)(F)F)nc2C1)C(F)(F)F | 6.60 | < 4.52 | 5.5 | 429 (≈ 889 µM) |  | 
10 | C[C@H](Oc1ccc(S(C)(=O)=O)cc1C(=O)N1Cc2ccc(N3CCCC3)cc2C1)C(F)(F)F | 6.74 | 4.84 | 0.8 | < 1 |  | 
11 | C[C@H](Oc1ccc(S(C)(=O)=O)cc1C(=O)N1Cc2ccc(Cl)cc2C1)C(F)(F)F |  |  | 4.4 | < 1 | 20 | pIC50 (Cytochrome P450 3A4): < 4.42; microsomal CLint [9]: 23.3 µL/min/mg; microsomal CLint [10]: 2.4 µL/min/mg; Ratio EC50 (Homo sapiens): > 200; pIC50 (Cytochrome P450 2C9): < 4.42; pIC50 (Cytochrome P450 2D6): < 4.42; pEC50 [11]: 6.87; pEC50 [12]: 4.52
12 | CS(=O)(=O)c1ccc(OCc2ccccc2)c(C(=O)N2Cc3cc(C(F)(F)F)cnc3C2)c1 | 6.09 | < 4.52 | 0.8 | 72 (≈ 151 µM) |  | 

More lines, main results first:

Row | pEC50 [1] | pEC50 [2] | Papp [3] [×10⁻⁶ cm/s] | solubility [4] [µg/mL] | SMILES | ED50 (Mus musculus) [mg/kg] | also measured
13 | 6.95 | < 4.52 | 4.3 | 513 (≈ 1060 µM) | CS(=O)(=O)c1ccc(OCCC(F)(F)F)c(C(=O)N2Cc3cc(C(F)(F)F)cnc3C2)c1 | 3 | 
14 | 7.15 | < 4.52 | 4.1 | 114 (≈ 266 µM) | CC(C)Oc1ccc(S(C)(=O)=O)cc1C(=O)N1Cc2cc(C(F)(F)F)cnc2C1 | 1 | inhibition at 10 µM (hERG (KCNH2)): 10%
15 | 6.74 | < 4.52 | 2.7 | 46 (≈ 104 µM) | COc1ccc2c(c1)CN(C(=O)c1cc(S(C)(=O)=O)ccc1O[C@@H](C)C(F)(F)F)C2 |  | 
16 | 6.86 | < 4.52 | 4.1 | 334 (≈ 671 µM) | CS(=O)(=O)c1ccc(OCCC(F)(F)F)c(C(=O)N2Cc3ccc(C4CCOCC4)cc3C2)c1 |  | 
17 | 7.52 | < 4.52 | 5.5 | 445 (≈ 1010 µM) | CC(C)COc1ccc(S(C)(=O)=O)cc1C(=O)N1Cc2cc(C(F)(F)F)cnc2C1 |  | inhibition at 10 µM (hERG (KCNH2)): 37%
18 | 7.77 | < 4.52 | 4.2 | 25 (≈ 51 µM) | C[C@H](Oc1ccc(S(C)(=O)=O)cc1C(=O)N1Cc2ccc(-c3ccncc3)cc2C1)C(F)(F)F | 3 | inhibition at 10 µM (hERG (KCNH2)): 58%
19 | 7.52 | < 4.52 | 6.4 | 42 (≈ 87.1 µM) | CS(=O)(=O)c1ccc(-c2ccc(F)c(F)c2)c(C(=O)N2Cc3cc(C(F)(F)F)cnc3C2)c1 | 1 | inhibition at 10 µM (hERG (KCNH2)): 38%
20 | 7.08 | < 4.52 | 0.8 | 30 (≈ 61.2 µM) | C[C@H](Oc1ccc(S(C)(=O)=O)cc1C(=O)N1Cc2ccc(-c3ccccn3)cc2C1)C(F)(F)F |  | 
21 | 7.89 | 4.92 | 2.6 | 4 (≈ 8.17 µM) | C[C@H](Oc1ccc(S(C)(=O)=O)cc1C(=O)N1Cc2ccc(-c3ccccc3)cc2C1)C(F)(F)F | 6 | inhibition at 10 µM (hERG (KCNH2)): 67%
22 | 6.88 | < 4.52 | 3.9 | 470 (≈ 974 µM) | C[C@H](Oc1ccc(S(C)(=O)=O)cc1C(=O)N1Cc2cnc(C(F)(F)F)cc2C1)C(F)(F)F |  | 
23 | 7.68 | < 4.52 | 0.7 | 1 (≈ 2.08 µM) | C[C@H](Oc1ccc(S(C)(=O)=O)cc1C(=O)N1Cc2ccc(C(F)(F)F)cc2C1)C(F)(F)F | 2 | bioavailability [5]: 23%; inhibition at 10 µM (hERG (KCNH2)): 59%; clearance [6]: 1.7 mL/min/kg; Kp [7]: 1; Vd [8]: 2.9 L/kg
24 | 7.80 | < 4.52 | 1.4 | 15 (≈ 31.3 µM) | CS(=O)(=O)c1ccc(-c2ccc(F)cc2)c(C(=O)N2Cc3ccc(C4CCOCC4)cc3C2)c1 | 0.3 | inhibition at 10 µM (hERG (KCNH2)): 36%
